# T cruzi growth-1: T. cruzi proliferation inhibition. T. cruzi beta-gal in NIH3T3, GalScreen luminescence, 90 h. inhibition, % at 8.34 µM. hit rate 5.9% among 77,000;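 active = mean inhibition above about 93%, with at least 55% of replicates each passing it, limit read from the data, passing the limit was not always enough; inconclusive = only one of those two conditions holds; inactive = neither condition holds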
# IDH1 R132H inh: inhibitors of human IDH1 R132H. IDH1 R132H reductase, diaphorase/resazurin fluorescence, 60 min. inhibition, % at 10 µM. AID 624101. hit rate 0.18% among 70,000; in the data active = inhibition above about 34%; inconclusive = no clear call, values can overlap the other calls; inactive = below about 11%;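 also: 0% = DMSO and 100% = no enzyme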
# Pf Dd2 growth: P. falciparum Dd2 growth inhibition; AID 1159554; hit rate 2.3% among 94,000; activity change, % at 10 µM; SYBR Green, 72 h; stronger effect = lower value; in the data active = activity change below about -80%; inconclusive = no clear call, values can overlap the other calls
# KDM4C inh: KDM4C (human) demethylase inhibition; inhibition, % at 12.5 µM; AID 720574; Q9H3R0; GST-KDM4C 2-372, H3K9me3 peptide, LANCE TR-FRET; hit rate 0.15% among 96,000;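 active = mean replicate inhibition above about 25%, with at least 55% of replicates also reaching it, limit read from the data, passing the limit was not always enough; inconclusive = only one of those two conditions met; inactive = neither condition met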
# Target sequence (Q9H3R0 2-372 limits assumed): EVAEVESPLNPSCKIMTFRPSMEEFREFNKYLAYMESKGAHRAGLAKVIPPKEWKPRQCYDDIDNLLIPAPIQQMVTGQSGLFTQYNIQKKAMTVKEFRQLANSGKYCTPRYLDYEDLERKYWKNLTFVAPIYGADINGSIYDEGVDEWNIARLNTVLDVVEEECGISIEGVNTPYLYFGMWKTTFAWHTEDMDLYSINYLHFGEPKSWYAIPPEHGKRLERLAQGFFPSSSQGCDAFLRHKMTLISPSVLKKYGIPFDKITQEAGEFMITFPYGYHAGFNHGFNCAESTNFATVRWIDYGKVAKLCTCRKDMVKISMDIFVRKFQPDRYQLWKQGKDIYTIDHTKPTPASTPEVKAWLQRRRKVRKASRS
#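 Material: N-terminal GST-fused human GASC-1 (KDM4C) fragment, residues 2-372. Input: 10 nM enzyme. Incubation: enzyme reaction 30 min, then detection 60 min, both room temperature. Doses: one test concentration per compound. Read-out basis: inhibition from TR-FRET ratio decrease. Detection: LANCE TR-FRET, excitation 340 nm, emissions 618 and 671 nm.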
# T cruzi growth-2: blocks T. cruzi growth in NIH3T3 host cells | shares compounds with T cruzi growth-1 | T. cruzi beta-gal in NIH3T3, GalScreen luminescence, 90 h | inhibition, % at 8.35 µM | hit rate 72% among 5,600;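 active = mean replicate inhibition above about 95% and at least 55% of replicates individually reaching it, limit read from the data; inconclusive = only one of the two criteria is met; inactive = neither criterion is met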
# T cruzi growth-3: blocks T. cruzi growth in NIH3T3 host cells | T. cruzi beta-gal in NIH3T3, GalScreen luminescence, 90 h | AID 651740 | shares compounds with T cruzi growth-1 | inhibition, % at 2.09 µM | hit rate 21% among 5,600;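 active = mean inhibition above about 95%, with at least 55% of replicates also reaching it, limit read from the data; inconclusive = meets just one of the two conditions; inactive = meets neither condition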;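 also: plate controls were neutral control median for no effect and positive control median for full effect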
# 3T3 cytotox: NIH/3T3 (mouse) viability loss. shares compounds with T cruzi growth-1. NIH/3T3 viability, CellTiter-Glo ATP luminescence, 90 h. cytotoxicity (signal decrease), % at 8.35 µM. hit rate 14% among 5,600. AID 651742;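 active = mean signal decrease across replicates above about 35% based on untreated-well scatter, with enough replicates individually passing, limit read from the data; inconclusive = no rule stated though some were filed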;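 also: 0% = median of neutral control wells and 100% = median of positive control wells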
# 3T3 cytotox 2: kills mouse NIH/3T3 fibroblasts; shares compounds with T cruzi growth-1; NIH/3T3 viability, CellTiter-Glo ATP luminescence, 90 h; inhibition, % at 24.9 µM; hit rate 56% among 5,600; AID 651744;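 active = mean loss of cell viability signal at or above a set limit, and enough replicates individually reaching it; inconclusive = meets only the mean limit or only the replicate share; inactive = meets neither condition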;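 also: 0% = median of neutral control wells and 100% = median of positive control wells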
# Starred values were filed as active, the others as inactive; ? = inconclusive; · = no result given. Rows were chosen to be rich in hits. Some 5.9% of all compounds tested hit in one or more screens of this group.
SMILES,T cruzi growth-1,IDH1 R132H inh,Pf Dd2 growth,KDM4C inh,T cruzi growth-2,T cruzi growth-3,3T3 cytotox,3T3 cytotox 2
C[C@H]1CN([C@@H](C)CO)C(=O)c2cccc(NS(=O)(=O)c3ccc(Cl)cc3)c2O[C@H]1CN(C)Cc1ccc(C(=O)Nc2ccccc2N)cc1,104*,0,-89*,-1,90,81,6,39*
C[C@@H]1CCCCO[C@@H](CN(C)C(=O)Nc2ccccc2)[C@H](C)CN([C@@H](C)CO)C(=O)c2cc(NC(=O)Nc3ccccc3)ccc2O1,?,0,8,-1,89,40,-38,-7
C[C@@H]1CN([C@H](C)CO)S(=O)(=O)c2ccc(C#CCN(C)C)cc2O[C@@H]1CN(C)C(=O)c1ccccc1F,18,-3,-29,4,·,·,·,·
CC(C)NC(=O)N1CCCCN2[C@H](C1)[C@H](c1ccc(C#Cc3ccccc3)cc1)[C@@H]2CO,82,·,13,-1,·,·,·,·
C[C@H](CO)N1C[C@H](C)[C@@H](CN(C)S(=O)(=O)c2cccc(F)c2)Oc2ncc(C#CC3CC3)cc2C1=O,-88,·,-56,-1,·,·,·,·
C[C@H](CO)N1C[C@H](C)[C@H](CN(C)C(=O)Cc2ccccn2)Oc2cc(C#Cc3ccccc3)ccc2S1(=O)=O,104*,2,-85*,-1,101*,27,28,25
COc1ccc(C#Cc2cnc3c(c2)C(=O)N([C@H](C)CO)C[C@H](C)[C@H](CN(C)C(C)=O)O3)cc1,110*,0,-5,0,90,-18,21,34*
CN1C(=O)c2cc(NC(=O)c3cnccn3)ccc2OC[C@H]2O[C@@H](CC(=O)N[C@H]3CCN(Cc4ccccc4)C3)CC[C@H]21,114*,·,?,4,104*,103*,-9,-10
COCCN(C[C@H]1N[C@H](CO)[C@@H]1c1ccc(-c2cccc(F)c2)cc1)C(C)=O,87,·,-10,0,·,·,·,·
C[C@H](CO)N1C[C@H](C)[C@H](CN(C)Cc2ccc(C(=O)Nc3ccccc3N)cc2)OCc2cnnn2CCCC1=O,106*,-5,-26,-1,108*,59,18,26
O=C(C[C@H]1CC[C@H]2[C@@H](COC[C@H](O)CN2Cc2ccc3c(c2)OCO3)O1)Nc1ccccc1,45,·,-9,2,·,·,·,·
C[C@H]1CN([C@@H](C)CO)C(=O)c2cc(C#Cc3ccccc3F)cnc2O[C@@H]1CN(C)S(=O)(=O)c1ccccc1,128*,-5,-73,-1,110*,78,60*,47*
C[C@@H]1CCCCO[C@H](CN(C)CC2CC2)[C@H](C)CN([C@@H](C)CO)C(=O)c2cc(NC(=O)C3CCCCC3)ccc2O1,·,3,·,-1,·,·,·,·
COc1ccc(S(=O)(=O)N(C)C[C@H]2OCCCC[C@@H](C)Oc3ccc(NS(=O)(=O)c4cccs4)cc3C(=O)N([C@H](C)CO)C[C@H]2C)cc1,110*,·,-72,-3,113*,29,1,-20
COc1cccc(NC(=O)N(C)C[C@H]2Oc3cc(C#CC4(O)CCCC4)ccc3S(=O)(=O)N([C@H](C)CO)C[C@@H]2C)c1,·,·,-13,-1,·,·,·,·
O=C(Nc1cccc(F)c1)N1CCCCN2[C@H](C1)[C@H](c1ccc(-c3ccccc3F)cc1)[C@@H]2CO,110*,·,16,0,112*,94,11,33*
CCCC#Cc1ccc2c(c1)O[C@H](CN(C)S(=O)(=O)c1cccc(F)c1)[C@@H](C)CN([C@H](C)CO)S2(=O)=O,122*,1,-2,0,101*,106*,-3,24*
C[C@@H]1CN([C@@H](C)CO)C(=O)c2c(c3ccccc3n2C)-c2ccccc2CO[C@H]1CN(C)C,?,-2,-17,-1,?,44,16,31
C[C@H](CO)N1C[C@H](C)[C@H](CN(C)C(=O)Nc2cccc3ccccc23)OCCCC[C@H](C)Oc2ccc(NS(=O)(=O)c3ccc(Cl)cc3)cc2C1=O,96*,·,-14,0,101*,63,-4,1
C[C@H](CO)N1C[C@H](C)[C@H](CN(C)Cc2ccc(C(=O)Nc3ccccc3N)cc2)Oc2c(NC(=O)NC3CCCCC3)cccc2C1=O,·,·,·,-1,·,·,·,·
CS(=O)(=O)N(CC(=O)Nc1ccc(Oc2ccccc2)cc1)c1ccc2c(c1)OCCO2,·,0,·,·,·,·,·,·
Cc1noc(C)c1NC(=O)Nc1ccc2c(c1)C(=O)N(C)[C@H]1CC[C@@H](CC(=O)N[C@H]3CCN(Cc4ccccc4)C3)O[C@H]1CO2,117*,·,2,1,88,43,-5,-14
O=C(C1CCC1)N1CC[C@@H]2[C@@H](CO)Nc3ccc(-c4cccc(F)c4)cc3[C@@H]21,75,·,27,1,·,·,·,·
C[C@@H]1CCCCO[C@H](CN(C)C(=O)Nc2ccc(C(F)(F)F)cc2)[C@@H](C)CN([C@H](C)CO)C(=O)c2cc(NC(=O)Nc3ccc(C(F)(F)F)cc3)ccc2O1,103*,-2,-2,0,101*,?,1,16
CCn1c(SCC(=O)Nc2ccccc2OC)nnc1-c1ccc(Br)cc1,·,0,·,·,·,·,·,·
SMILES,T cruzi growth-1,IDH1 R132H inh,Pf Dd2 growth,KDM4C inh,T cruzi growth-2,T cruzi growth-3,3T3 cytotox,3T3 cytotox 2
O=C(Nc1cccc(F)c1)N1C[C@@H]2N[C@H](C1)C2c1ccc(-c2cccnc2)cc1 (stereo partly specified),·,·,-51,0,·,·,·,·
C[C@@H]1CCCCO[C@H](CN(C)C(=O)Nc2cccc3ccccc23)[C@H](C)CN([C@@H](C)CO)C(=O)c2cc(NC(=O)Cc3ccccc3)ccc2O1,107*,3,-75,-3,103*,57,0,-7
COc1ccc(N(C(C)C(=O)N2CCOCC2)S(C)(=O)=O)cc1 (stereo unspecified),·,-1,·,·,·,·,·,·
C[C@H](CO)N1C[C@H](C)[C@H](CN(C)C(=O)Nc2cc(F)ccc2F)Oc2cc(-c3cccc(F)c3)ccc2S1(=O)=O,83,0,-65,0,·,·,·,·
CCCNC(=O)C[C@@H]1C[C@H]2c3cc(NC(=O)CC4CC4)ccc3O[C@H]2[C@@H](CO)O1,-17,0,16,0,·,·,·,·
COc1ccc(S(=O)(=O)N(C)C[C@@H]2OCCCC[C@H](C)Oc3ccc(NC(=O)C4CCCCC4)cc3C(=O)N([C@@H](C)CO)C[C@H]2C)cc1,81,·,-78,0,·,·,·,·
COc1ccc(NC(=O)CN(C)S(=O)(=O)c2ccc(C)cc2)c(OC)c1,·,0,·,·,·,·,·,·
COc1cccc(OC)c1C(=O)Nc1ccc(Cl)c(-c2nc3ncccc3o2)c1,·,0,·,·,·,·,·,·
C[C@H]1CCCCO[C@H](CN(C)C(=O)NC2CCCCC2)[C@@H](C)CN([C@@H](C)CO)C(=O)c2cc(NS(=O)(=O)c3ccccc3)ccc2O1,103*,·,-67,-2,67,16,-32,-6
